# Screens (PubChem BioAssay)
# Shown are actives, neighbours in structure and some others; about 2.3% of the full set was active somewhere.
# TRPC4 potent = allosterically enhances the mouse TRPC4 cation channel; Q9QUQ5; HEK293 TRPC4beta/mu-opioid, DAMGO EC20, Fluo-4 Ca2+ flux; active compounds read high; B-score at 10 µM; hit rate 0.42% among 310,000; AID 2227;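 active means B-score of calcium response area above 5 SD of library B-scores, with initial fluorescence ratio within 5 SD of library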;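 further: B-score of integrated fluorescence ratio over time as area under calcium response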
# TRPC6 act = activates the mouse TRPC6 cation channel; HEK293-TRPC6 membrane potential dye fluorescence; active compounds read high; B-score at 10 µM; hit rate 0.13% among 310,000; Q61143;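 active means B-score of the integrated fluorescence ratio above library mean plus 3 SD, and starting fluorescence ratio within library mean plus 5 SD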;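 further: higher score means more depolarization so channel activation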
# Target sequence (Q61143 whole entry, looked up): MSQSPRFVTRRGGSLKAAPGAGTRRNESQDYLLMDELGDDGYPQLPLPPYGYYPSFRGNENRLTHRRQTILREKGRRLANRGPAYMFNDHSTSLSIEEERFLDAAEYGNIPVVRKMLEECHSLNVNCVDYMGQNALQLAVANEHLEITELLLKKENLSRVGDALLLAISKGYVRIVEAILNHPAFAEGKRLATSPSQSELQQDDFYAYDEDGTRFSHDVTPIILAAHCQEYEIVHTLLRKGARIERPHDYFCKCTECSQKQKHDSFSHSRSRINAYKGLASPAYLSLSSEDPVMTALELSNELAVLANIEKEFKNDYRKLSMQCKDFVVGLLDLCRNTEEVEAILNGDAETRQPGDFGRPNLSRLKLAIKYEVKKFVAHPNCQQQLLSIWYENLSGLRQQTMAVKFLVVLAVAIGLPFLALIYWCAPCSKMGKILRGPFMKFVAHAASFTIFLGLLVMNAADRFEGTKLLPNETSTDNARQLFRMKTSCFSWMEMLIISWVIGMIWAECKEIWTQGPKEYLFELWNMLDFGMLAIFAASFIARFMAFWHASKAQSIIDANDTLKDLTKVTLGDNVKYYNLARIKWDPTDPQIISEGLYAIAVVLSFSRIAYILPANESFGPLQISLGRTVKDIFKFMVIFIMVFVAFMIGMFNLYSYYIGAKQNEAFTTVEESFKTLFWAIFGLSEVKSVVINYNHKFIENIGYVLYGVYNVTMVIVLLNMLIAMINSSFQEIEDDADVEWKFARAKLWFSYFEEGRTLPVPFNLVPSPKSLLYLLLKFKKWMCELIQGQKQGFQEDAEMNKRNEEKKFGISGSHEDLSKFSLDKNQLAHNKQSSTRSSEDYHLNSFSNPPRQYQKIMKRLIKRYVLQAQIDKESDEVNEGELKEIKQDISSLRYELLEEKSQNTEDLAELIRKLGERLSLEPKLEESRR
# TRPC6 inh = blocks the mouse TRPC6 cation channel; B-score at 10 µM; HEK293-TRPC6, membrane potential dye, ACh-evoked depolarization; active compounds read low; Q61143; hit rate 1.1% among 310,000;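 active means B-score under library mean minus 3 SD, initial fluorescence not abnormally high, positive integrated signal ratio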;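 further: B-score derived from integrated fluorescence ratio over the kinetic read; more negative B-score means stronger inhibition of depolarization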
# TRPC4 act = TRPC4 (mouse) channel activation; Q9QUQ5; HEK293 TRPC4beta/mu-opioid, Fluo4 calcium fluorescence; active compounds read high; B-score at 10 µM; hit rate 0.49% among 310,000; AID 2237;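 active means B-score above 5 SD of library B-scores, and initial fluorescence ratio not above library mean plus 5 SD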;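 further: positive B-score marks a calcium rise read as TRPC4 activation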
#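 System: HEK293 cells stably co-expressing mouse TRPC4beta and mu-opioid receptor; Schedule: Fluo4 dye loading 45 min at room temperature, 110 s recording; Detection: Fluo4 fluorescence, kinetic; Evaluation: B-scored integrated calcium fluorescence ratio; Controls: buffer (low) and maximal DAMGO (high).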
# TRPC4 inh = TRPC4 (mouse) channel inhibition; Q9QUQ5; HEK293 TRPC4beta/mu-opioid, DAMGO-evoked Fluo4 calcium flux; active compounds read low; B-score at 10 µM; hit rate 0.39% among 300,000; AID 2247;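 active means B-score over 3 SD under the library average, no early fluorescence shift, positive overall ratio signal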
#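 Assay system: Stable TRPC4beta/mu-opioid receptor HEK293 cells | Reagent: DAMGO in two steps, submaximal then maximal | Compound dosing: Single concentration per test compound | Signal: Fluo4 Ca2+ flux fluorescence | Evaluation: Per-well B score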
# Numbers without * were called inactive; i = inactive.
SMILES,TRPC4 potent,TRPC6 act,TRPC6 inh,TRPC4 act,TRPC4 inh
O=C(CSc1nc2ccccc2c(=O)[nH]1)c1cccs1,i,i,i,i,i
N#CCn1c(CN2CCCC2)nc2ccccc2c1=O,i,i,i,i,i
O=C(NC1CCN(Cc2ccccc2)CC1)c1cccc(S(=O)(=O)Nc2cc(C(F)(F)F)ccc2Cl)c1,21*,i,i,i,i
CC1(C#CC[N+]2(C)CCCCC2)CCC2C(O1)c1ccccc1OC2(C)C (stereo not drawn),21*,i,i,i,i
COc1ccc(Br)cc1CN1CCCC(C(=O)N2CCCCCC2)C1 (stereo not drawn),i,i,i,i,-6*
c1ccc(-c2nc(NCc3ccco3)c3ccccc3n2)nc1,i,i,i,i,-6*
Cc1cc(C)c2c(n1)nn1c(NCCCN(C)C)cc(C)nc21,i,i,i,i,i
Cc1cccc(C(=O)NC(=S)NNC(=O)COc2ccc(Cl)cc2)c1,i,i,i,68*,i
CCc1ccc(C(=O)COC(=O)[C@@H](NC(N)=O)[C@@H](C)CC)cc1,i,i,i,i,i
CC1(C)C(=O)NC(=O)N1Cc1ccccc1,i,i,i,76*,i
CN(C)C(CNc1ncnc2sc3c(c12)CCCC3)c1ccco1 (stereo not drawn),i,i,i,121*,i
COc1cc(C2N(c3ccc(Cl)c(Cl)c3)C(=O)C3CCCN32)cc(OC)c1OC (stereo not drawn),i,i,i,81*,i
Cc1cc(NC(=O)CN2CCc3ccccc3C2)nc2c1c(=O)oc1ccccc12,i,i,i,98*,i
CCN(CCNC(=O)C1CCCN(c2ncnc3c2nc2n3CCCCC2)C1)Cc1ccccc1 (stereo not drawn),19*,i,i,i,i
O=C(NCc1ccon1)C1CCC(=O)N(CCc2ccc(Cl)cc2)C1 (stereo not drawn),i,i,i,i,i
COc1cc(C(C)=O)ccc1OCC(O)CNCC(O)c1ccccc1 (stereo not drawn),i,i,i,i,i
CCCC(=O)NCCc1cc2ccc(C)c(C)c2[nH]c1=O,12*,i,i,i,i
O=S(=O)(c1ccccc1)N1CCN(c2nnc(-c3ccccc3)c3ccccc23)CC1,i,i,i,i,i
CSc1ccc(C#N)cc1NC(=O)c1cccnc1Cl,i,i,i,i,i
COc1cc(OC)c(C2N(c3ccc(Cl)c(Cl)c3)C(=O)C3CCCN32)cc1OC (stereo not drawn),i,i,i,i,i
Nc1c2c(nc3c1CCCC3)CCCC2 (tested in a mixture with another compound),i,i,i,i,-6*
CCc1nc(N=C(N)N)nc2ccccc12,i,i,i,i,i
COC(=O)CCC(=O)Nc1cccc([N+](=O)[O-])c1,i,i,i,i,i
Cc1ccc(NS(=O)(=O)c2ccc(N3CCN(c4ccc(O)cc4)CC3)c([N+](=O)[O-])c2)c(C)c1,26*,i,i,i,i
Nc1c2c(nc3sc4c(c13)CCCCC4)CCCCC2,i,i,i,i,-5*
SMILES,TRPC4 potent,TRPC6 act,TRPC6 inh,TRPC4 act,TRPC4 inh
COc1ccc(C(CNC(=O)Cc2cccs2)N(C)C)cc1 (stereo not drawn),i,i,i,99*,i
NC(=O)c1nsc(C(=O)N(Cc2ccccc2F)C(C(=O)NCC2CCCO2)c2ccc(F)cc2)c1N (stereo not drawn),i,i,i,i,-8*
N=c1c(C(=O)NC2CCCC2)cc2c(=O)n3ccccc3nc2n1CCCN1CCOCC1,i,i,i,i,i
CCOC(=O)c1sc2nc(C)nc(NCc3ccc(F)cc3)c2c1C,i,i,i,i,i
COC(=O)c1sccc1NC(=O)CSc1ccccc1NC(=O)CNC(C)C,i,i,i,i,-6*
O=S(=O)(NC1CCN(Cc2ccccc2)CC1)c1ccc2ccccc2c1,i,i,i,i,i
Cc1cc(/C=C(\C#N)C(=O)OCC(=O)Nc2ccc(OC(F)F)cc2)c(C)n1CC(C)C,i,i,i,i,i
CC(C)c1ccc(C2C3CSCC=C3C(C#N)=C(N)C2(C#N)C#N)cc1 (stereo not drawn),23*,i,i,i,i
Brc1ccc(OCc2ccccc2)c(CNCC2CCCO2)c1 (stereo not drawn),i,i,i,i,-6*
CCn1c(NC(=O)c2ccccc2)nc2ccccc21,i,i,i,i,i
Cc1ccc(NC(=O)CCN2CCC(Cc3ccccc3)CC2)cc1,i,i,i,96*,i
O=C(NCc1ccccc1)C1CCCN1S(=O)(=O)c1ccc(Cl)cc1 (stereo not drawn),i,i,i,i,i
COC(=O)NCC(c1ccc2c(c1)OCO2)N1CCN(c2ccccc2)CC1 (stereo not drawn),i,i,i,169*,i
Cc1cccc2nc(-c3ccccc3)nc(N[C@@H](CO)c3ccccc3)c12,i,i,i,i,i
N=C(N)SCc1cn(-c2ccccc2)nc1-c1ccc(Br)cc1,i,i,i,71*,i
COc1ccc(C(=O)NNC(=S)NC(=O)c2ccco2)cc1,i,i,i,50*,i
Nc1nnc(/C=C/c2ccccc2Cl)s1,i,i,i,i,i
COc1ccc(-n2nc3c(c2NC(=O)COc2cccc(OC)c2)CS(=O)(=O)C3)cc1,i,i,i,i,i
CS(=O)(=O)N(CC(=O)N1CCCCCC1)c1cccc(F)c1,i,i,i,i,i
CCN(CC)CCCNC(=O)c1ccc(CS(=O)(=O)c2ccccc2OC)o1,i,i,i,i,i
OC12CCCCC1C(c1ccc3c(c1)OCO3)N(Cc1cccc(F)c1)CC2 (stereo not drawn),i,i,i,i,i
CCC(C)NC(C(=O)Nc1ccc(Cl)c([N+](=O)[O-])c1)c1ccccc1 (stereo not drawn),i,i,i,i,-7*
CC[C@@H](C)[C@H](CNC)NC[C@@H](Cc1cccc2ccccc12)NCCc1cccc(C(F)(F)F)c1,i,i,i,97*,i
CNCCCCOc1ccccc1-c1ccccc1,i,i,i,52*,i
COc1cccc(N=Nc2c(N)[nH][nH]c2=O)c1,14*,i,i,i,i
